Screening results as filed in PubChem.
MBD2 inh: MBD2-methylated oligo binding inhibition. Q9UBB5. TR-FRET, MBD2 binding to methylated oligonucleotide. inhibition, % at 4.4 µM. 370,000 tested, 0.31% active. AID 686964; in the data active = inhibition above about 13%
ARFGAP1 inh: inhibits rat ARF GTPase activating protein 1; inhibition, % at 16.5 µM; Arfgap1-stimulated ARF1 GTP hydrolysis, GDP FP detection; 360,000 tested, 0.26% active; Q62848;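 active = inhibition above a per-plate limit, mean inhibition of low control wells plus 3 SD, cut at about 25% in these data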
Target sequence (Q62848 1-136 limits assumed): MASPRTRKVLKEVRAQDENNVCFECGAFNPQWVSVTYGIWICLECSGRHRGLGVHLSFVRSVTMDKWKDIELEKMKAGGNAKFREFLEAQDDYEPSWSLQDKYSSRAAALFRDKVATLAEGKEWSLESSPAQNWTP
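Replicates: Single well per compound | Assay system: Truncated rat Arfgap1 GAP domain | Control set: No-Arfgap1 wells (100%) versus DMSO full-reaction wells (0%) | Times: Enzyme reaction 120 min at 25 °C after 20 min preincubation | Reagent: Human ARF1(Δ1-17)-GTP substrate | Measured by: Tracer-displacement fluorescence polarization with EDTA stop, 620/688 nm | Measure: Percent inhibition of Arfgap1-stimulated GTP hydrolysis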
LEDGF integ inh: blocks HIV-1 LEDGF/p75-dependent DNA integration | TR-FRET IN-LEDGF/p75 DNA integration, Eu/Cy5 | inhibition, % at 3.7 µM | 370,000 tested, 0.64% active;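 active = inhibition above the screen-wide mean plus 3 SD, cut at about 13% in these data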;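 also: signal is the Cy5 over europium emission ratio at 671 and 618 nm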
UHRF1 MBD2 ctr: UHRF1 methyl-DNA binding inhibition; 370,000 tested, 0.75% active; UHRF1 binding to methylated oligo, TR-FRET; AID 687016; Q96T88; inhibition, % at 4.4 µM; in the data active = inhibition above about 21%;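 also: UHRF1 SRA domain binding a hemimethylated CpG hairpin DNA probe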
TDP2 absorb: blocks human TDP2 phosphodiesterase activity; 370,000 tested, 0.34% active; inhibition, % at 12.8 µM; O95551; AID 720702; recombinant TDP2, T5PNP hydrolysis, p-nitrophenol absorbance 415 nm;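 active = inhibition above the mean of all tested compounds plus 3 SD, set per campaign, cut at about 25% in these data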
Target sequence (O95551 whole entry, looked up): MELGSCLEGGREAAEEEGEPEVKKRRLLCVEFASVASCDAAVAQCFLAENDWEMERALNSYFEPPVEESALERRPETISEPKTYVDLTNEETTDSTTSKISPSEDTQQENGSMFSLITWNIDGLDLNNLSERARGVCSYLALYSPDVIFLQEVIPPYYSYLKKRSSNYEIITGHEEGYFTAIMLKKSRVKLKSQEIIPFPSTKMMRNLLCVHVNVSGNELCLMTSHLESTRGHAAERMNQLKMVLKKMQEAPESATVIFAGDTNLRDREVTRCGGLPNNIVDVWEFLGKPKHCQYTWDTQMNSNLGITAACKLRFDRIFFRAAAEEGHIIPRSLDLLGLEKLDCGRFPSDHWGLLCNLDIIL
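System – recombinant human TDP2 · Amount – 120 nM TDP2 per well · Buffer or medium – Mg2+-containing Tris-HCl buffer, pH 7.5 · Reagent – T5PNP substrate, 5 mM · Dosing – 12.8 µM single point, 1% DMSO · Incubation – 2 h at 37 °C · Measured by – epi absorbance · Read-out basis – percent inhibition · Benchmarks – high control without enzyme, low control DMSO plus TDP2 · Repeats – singlicate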
ASAP1 inh: ASAP1 ArfGAP inhibition | ASAP1-stimulated ARF1 GTP hydrolysis, GDP FP detection | inhibition, % at 16.5 µM | 360,000 tested, 0.19% active; in the data active = inhibition above about 25%
A number is an active result; . = inactive; / = no result shown; ! = a repeat was not active. Rows were chosen to be rich in hits. Some 2% of all compounds tested hit in one or more screens of this group.

SMILES | MBD2 inh | ARFGAP1 inh | LEDGF integ inh | UHRF1 MBD2 ctr | TDP2 absorb | ASAP1 inh
COc1cc2c(cc1O)C[C@H]1NCCc3cc4c(c-2c31)OCO4 | 23 | . | . | 30 | . | .
N#CCC[C@H]1CC[C@]2(CCCN(Cc3ccccn3)C2)O1 | . | / | . | . | . | /
CN1c2ccc(Br)cc2[C@H]2NCC[C@H]2[C@H]1CO | . | / | . | . | . | /
Nc1cccc(SC2CC(=O)N(c3ccc(Cl)cc3C(=O)c3ccccc3)C2=O)c1 (stereo not drawn) | . | . | . | 28 | . | .
O=C1NC(=O)N(Cc2ccco2)C(=O)/C1=C\c1cccn1CCOc1ccc(Cl)cc1 | . | . | 61 | 55 | . | .
O=C(CN1C(=O)[C@@H](Cc2ccccc2)N=C(c2ccccc2)c2ccccc21)NC1CCCCC1 | . | / | . | . | . | /
CC(Cc1cccs1)NCc1ccccc1 (stereo not drawn) | . | . | . | 29 | . | .
Fc1ccc(CNCCc2ccccc2F)cc1 | . | . | . | . | . | .
N=c1c2c(-c3ccccc3)c(-c3ccccc3)n(Cc3ccccc3)c2ncn1C1CCC(O)CC1 (stereo not drawn) | . | / | . | . | . | /
O=C1NC(=O)N(c2ccccc2)C(=O)/C1=C/c1coc2ccc(O)cc2c1=O | . | . | . | 27 | . | .
NC(Cc1ccccc1)[P+](=O)O (stereo not drawn) | . | / | . | . | . | /
CCc1ccccc1NC(=O)CNC1CCCCC1 | . | . | . | . | . | .
CN(C)[C@@H]1C(=O)C(C(N)=O)=C(O)[C@@]2(O)C(=O)C3=C(O)c4c(O)cccc4[C@@](C)(O)[C@H]3[C@H](O)[C@@H]12 | 35 | . | 61 | 67 | . | .
COC(=O)C1=C(c2c(C)noc2C)C[C@@H]2CC[C@H]1N2C(=O)N1CCC(C)CC1 | . | . | . | . | . | .
O=C1NCN(c2ccccc2)C12CCN(C(c1cc3ccccc3o1)c1nnnn1C1CCCCC1)CC2 (stereo not drawn) | . | . | . | 23 | . | .
C=CCN1C(=O)NC(=O)/C(=C\c2ccc(-c3ccccc3[N+](=O)[O-])o2)C1=O | . | . | . | 56 | . | .
O=C1NC(=O)N(c2ccc3c(c2)OCO3)C(=O)/C1=C\c1ccc(-c2ccccc2C(=O)O)o1 | . | . | . | . | . | .
O=C(COc1ccccc1)NCCc1cnc[nH]1 | . | . | . | . | . | .
COC(=O)[C@@]1(C#N)[C@@H]2C=CC(C(C)=O)=CN2[C@@H](C(N)=O)[C@@H]1c1ccc(F)cc1 | . | . | . | 25 | . | .
CC(C)CC1C(C#N)=C(N)Oc2c1c(=O)oc1ccccc21 (stereo not drawn) | . | . | . | 76 | . | .
N#CC1c2ccccc2-n2nncc2CN1C(=O)c1cccnc1 (stereo not drawn) | . | / | . | . | . | /
NCC(CC(=O)O)c1ccc(Cl)cc1 (stereo not drawn) | . | . | . | 25 | . | .
CC[C@H](C)[C@@H]1OC(=O)[C@H](C(C)C)N(C)C(=O)[C@H](C(C)C)NC(=O)[C@@H](C)[C@@H](CCCC#CBr)OC(=O)[C@H](C(C)C)N(C)C(=O)C2CCCN2C1=O (stereo partly drawn) | . | / | . | . | . | /
COC(=O)C1=C(c2ccc(F)cc2OCc2ccccc2)C[C@@H]2CC[C@H]1N2C(=O)NCCN1CCOCC1 | . | . | 19 | . | . | .
O=C1NC(=O)N(c2ccccc2F)C(=O)/C1=C/c1ccc(Sc2nc3ccccc3[nH]2)o1 | . | . | 22 | . | . | .
SMILES | MBD2 inh | ARFGAP1 inh | LEDGF integ inh | UHRF1 MBD2 ctr | TDP2 absorb | ASAP1 inh
Fc1ccc(CCNCc2ccc(Br)cc2)cc1 | . | . | . | 35 | . | .
O=C1NC(=O)N(c2cccc(Cl)c2)C(=O)/C1=C\c1ccc(Sc2nc3ccccc3[nH]2)o1 | . | . | 20 | . | . | .
O=C(NC(Cc1ccccc1)P(=O)(O)Oc1ccccc1)OCc1ccccc1 (stereo not drawn) | . | / | . | . | . | /
COC(=O)c1nc(-c2ccc3c(n2)C(=O)C(N)=C(OC)C3=O)c(N)c(-c2ccc(OC)c(OC)c2O)c1C | . | . | . | . | . | 31
CC(C)(C)n1nnnc1C(c1cc2ccccc2o1)N1CCC2(CC1)C(=O)NCN2c1ccccc1 (stereo not drawn) | . | . | . | . | . | .
CCOC(=O)c1c(NC(=O)c2c(N)n(CCCOC)c3nc4ccccc4nc23)sc2c1CCCC2 | . | . | . | . | . | .
O=P(O)(Oc1ccccc1)c1ccccc1 | . | . | . | 21 | . | .
Cn1c(O)c(/C=C2\C=c3ccccc3=NC2=O)c(=O)n(C)c1=O | . | . | . | 75 | . | .
O=C(NC(=S)N1C[C@H]2C[C@H](C1)c1cccc(=O)n1C2)c1ccc(Cl)cc1Cl | . | . | . | 91 | . | .
COC(=O)C1(N(C)c2ccccc2)CCN(Cc2ccccc2)CC1 | . | / | . | . | . | /
COc1ccc(C(=O)NC(=S)N2C[C@H]3C[C@H](C2)c2cccc(=O)n2C3)cc1OC | . | . | . | . | . | .
N#CC1=C(N)Oc2c(c(=O)oc3ccccc23)C1c1ccc(OC(=O)N2CCOCC2)cc1 (stereo not drawn) | . | . | . | 38 | . | .
O=C(O)COc1ccc(Cl)cc1Cl | . | . | . | . | . | .
O=C(CNC(=O)OCc1ccccc1)NC(Cc1ccccc1)P(=O)(Oc1ccccc1)Oc1ccccc1 (stereo not drawn) | . | / | . | . | . | /
CN1CCC2(CC1)C(C#N)=C(N)NC(S)=C2C#N | . | . | . | . | 30! | .
CN1C(=O)[C@@]23C[C@]4(c5c[nH]c6ccccc56)c5ccccc5N(S(=O)(=O)c5ccccc5)[C@@H]4N2C(=O)[C@@H]1SS3 | . | / | . | . | . | /
S=P(c1ccccc1)(c1ccccc1)c1cnc2ccccn12 | . | / | . | . | . | /
COc1ccc(/C=C2/C(=O)N(Cc3ccco3)C(=O)N(C(C)C)C2=O)cc1 | . | . | 33 | 32 | . | .
CCOC(=O)CNC(=O)N1Cc2cc(Br)ccc2-n2nncc2C1 | . | . | . | . | . | .
CCOC(=O)[C@]1(C#N)[C@@H]2C=CC(C(N)=O)=CN2[C@@H](C(N)=O)[C@@H]1c1ccc(F)cc1 | . | . | . | . | . | .
CCn1nc(/C=C/c2ccccc2)nc2c(=O)n(C)c(=O)nc1-2 | . | . | . | . | 79 | .
